Experiments:
[1] = tested on: E. coli CFT073 nalidixic acid resistant line; test: Galleria mellonella infection model, survival; assay type: in vivo; settings: nalidixic acid at 50 mg per body weight kg; 48 h
Outline: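 Nalidixic acid-resistant strain was grown overnight in Mueller-Hinton II broth and washed twice in PBS. Larvae got 10^7 CFU in 10 μl PBS into the hemocoel via the first left proleg, then treatment via the second right proleg. Monotherapy doses were 10–100 mg/kg. Controls were PBS-only and untreated infected larvae. Larvae were kept at 37 °C for 48 h, with survival scored every 6 h.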

[2] = tested on: Galleria mellonella larvae; test: Toxicity in Galleria mellonella larvae; assay type: in vivo; settings: uninfected larvae injected with 10, 25, 50, 100 and 200 mg per body weight kg
Outline: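 Age- and weight-defined larvae, stored at 15 °C without food, were used uninfected. Groups of 10 larvae received hemocoel injections of test compound or nalidixic acid at 10, 25, 50, 100 and 200 mg/kg body weight, given with a 10 μl syringe.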

## CCn1cc(C(=O)O)c(=O)c2ccc(C)nc21 [Nalidixic acid, nalidixic acid]
[1]
  improvement of survival of infected larvae, monotherapy: approximately 25%
[2]
  toxicity in larvae: no toxicity

Source: article PMC8724909 (Molecular Systems Design & Engineering, 2021)
